# Source: PubChem (several laboratories)
# Shown are actives, neighbours in structure and some others; about 2.5% of the full set was active somewhere.
# Arr AP2 block: inhibitors of human beta-arrestin and AP2 interaction; FITC-arrestin peptide / GST-AP2 beads, flow cytometry; AP2 beta2 appendage carries R879A mutation; inhibition, % at 10 µM; 340,000 compounds, 0.31% hits; AID 504490;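 active means inhibition above a set limit, near 3 SD of compounds lacking own fluorescence, cut at about 54% in these data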;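 further: plate controls were DMSO wells for no effect and 5 µM unlabelled arrestin peptide for full effect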
#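 Measured by: flow cytometry, FL1 (488/535 nm); Material: AP2 appendage R879A on GSH beads; Evaluation: percent response; Timing: pre-incubation 12 min, peptide binding 1 h, room temperature; Also added: 50 nM FITC-arrestin peptide; Medium: PBS with 0.05% Tween 20 and 0.1% BSA.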
# Rin1-Abl PPI inh: human Rin1-Abl interaction inhibition; TR-FRET Rin1/Abl binding, biochemical; P00519+Q13671; inhibition, % at 7.35 µM; 360,000 compounds, 0.4% hits; in the data active means inhibition above about 5%, passing the limit was not always enough
# ABHD5 PLIN5 PPI: blocks binding of human ABHD5 to perilipin-5; Q00G26+Q8WTS1; AID 602281; 360,000 compounds, 0.78% hits; inhibition, % at 4 µM; Split G. princeps luciferase complementation, luminescence, 4 h;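 active means inhibition above the mean inhibition across every tested compound plus 3 SD, cut at about 22% in these data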;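 further: 0% = DMSO only wells and the 100% control is not disclosed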
# MBD2 inh: MBD2-methylated oligo binding inhibition. Q9UBB5. TR-FRET, MBD2 binding to methylated oligonucleotide. inhibition, % at 4.4 µM. 370,000 compounds, 0.31% hits. AID 686964; in the data active means inhibition above about 13%
# UHRF1 MBD2 ctr: UHRF1 methyl-DNA binding inhibition; AID 687016; 370,000 compounds, 0.75% hits; Q96T88; UHRF1 binding to methylated oligo, TR-FRET; inhibition, % at 4.4 µM; in the data active means inhibition above about 21%;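 further: UHRF1 SRA domain binding a hemimethylated CpG hairpin DNA probe; 0% = median of test compound wells and 100% = reference inhibitor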
# B2AR ag: agonists of human beta-2 adrenergic receptor inducing internalization. Am2.2-beta2AR cells, FAP receptor internalization, flow cytometry. response, % (no concentration beside the values). 340,000 compounds, 0.43% hits. AID 504454;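 active means response above a set limit, near 3 SD of response in nonfluorescent compounds, cut at about 42% in these data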
# Target sequence (P07550 whole entry, looked up): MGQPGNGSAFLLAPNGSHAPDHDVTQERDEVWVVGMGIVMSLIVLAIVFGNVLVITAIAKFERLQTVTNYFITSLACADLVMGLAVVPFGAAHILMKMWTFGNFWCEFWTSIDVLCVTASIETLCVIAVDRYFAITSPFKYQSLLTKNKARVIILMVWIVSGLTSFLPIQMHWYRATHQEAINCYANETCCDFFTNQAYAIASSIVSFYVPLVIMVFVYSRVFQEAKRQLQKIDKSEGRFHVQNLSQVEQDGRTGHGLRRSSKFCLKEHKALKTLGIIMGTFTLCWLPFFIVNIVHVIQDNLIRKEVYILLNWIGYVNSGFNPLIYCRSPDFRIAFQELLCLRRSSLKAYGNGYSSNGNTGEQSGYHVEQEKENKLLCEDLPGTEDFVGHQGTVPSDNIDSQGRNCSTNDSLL
# Arr-AP2 CP1: blocks beta-arrestin peptide binding to human AP2; GST-AP2 beads, FITC arrestin peptide binding, flow cytometry; GST-fused beta2-adaptin appendage, R879A mutant; 1,300 compounds, 2% hits; inhibition, % at 10 µM; AID 504908; shares compounds with Arr AP2 block;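 active means inhibition above a set limit, roughly 3 SD of non-fluorescent compound noise, cut at about 38% in these data; inactive means inhibition at or below that limit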;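 further: loss of bead fluorescence from 50 nM FITC arrestin peptide bound to appendage; 0% = negative control wells and 100% = excess unlabelled arrestin peptide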
# GST-FITC bead: counter-screen for beta-arrestin AP2 inhibitors: GST-GSH bead binding; shares compounds with Arr AP2 block; GST-fluorescein binding to GSH beads, fluorescence; inhibition, % at 10 µM; 1,300 compounds, 2% hits; AID 588338;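 active means inhibition above 50%, about 3 SD of the inhibition seen with non-fluorescent compounds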;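 further: fluorescein maleimide labelled GST captured on 4 micron glutathione beads; higher means more loss of bead fluorescence from quenching or blocked binding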
# An asterisk follows results filed as active; . = no result shown.
SMILES,Arr AP2 block,Rin1-Abl PPI inh,ABHD5 PLIN5 PPI,MBD2 inh,UHRF1 MBD2 ctr,B2AR ag,Arr-AP2 CP1,GST-FITC bead
COc1cccc(NC(=O)CCCn2c(=O)[nH]c3ccccc3c2=O)c1,27.4,-1.5,4.8,2.3,-1.9,-11.8,1.7,-2.5
O=C(CCC1CCCN(C(=O)c2ccc3cc[nH]c3c2)C1)NCc1ccc(F)c(F)c1 (centres undefined),57.9*,1.8,0.8,4.8,-2.6,-17.6,9.0,-7.2
CCOC(=O)C1CCCCN1C(=O)[C@@H]1CC=C[C@@H]2CCN(c3ccccc3)C(=O)[C@@H]21 (some centres undefined),.,.,.,3.7,-1.8,.,.,.
Cc1cc(C)c2sc(N(CCCN(C)C)C(=O)c3ccc(S(=O)(=O)N(C)C4CCCCC4)cc3)nc2c1,56.8*,5.5,17.8,4.5,-4.9,39.6,-1.8,-5.5
CC(C)Cn1c(N)c(C(=O)COC(=O)c2ccccc2Cl)c(=O)n(C)c1=O,-17.2,1.4,-0.7,7.1,0.0,9.5,6.2,-2.8
CS(=O)(=O)c1ccc(C(=O)N(Cc2ccccc2)c2ccccc2)cc1,-2.5,4.4,-2.7,3.0,2.0,10.4,.,.
CCn1c(C(=O)NCCCc2ccccc2)cc2sccc21,58.1*,-5.7,-4.3,3.1,4.2,0.8,4.1,0.0
COc1ccc2cc(-c3cc(C(=O)OCC(=O)NC4CCS(=O)(=O)C4)c4ccccc4n3)ccc2c1 (centres undefined),105.9*,-4.7,-5.9,-2.9,-0.1,7.8,59.8*,188.1*
OC(c1ccc(-c2ccccc2)cc1)c1ncc(-c2ccc(F)cc2)[nH]1 (centres undefined),.,0.0,-4.3,-2.9,2.4,.,.,.
O=C(NCCO)C1(C(=O)C2CC2)CC(c2ccccc2C(F)(F)F)=NO1 (centres undefined),.,.,.,3.0,-0.8,.,.,.
Cc1csc(=Nc2cccnc2)n1CC1CCCCC1,70.0*,2.5,3.8,-3.1,-2.9,1.1,-1.7,-8.3
COc1ccc(CN(C)C(=O)c2ccc(NC(=O)CC3SC(N4CCCC4)=NC3=O)cc2)c(OC)c1 (centres undefined),5.8,2.4,-0.1,-4.0,-3.5,0.4,.,.
CC1CCN(C(=O)c2cc(S(=O)(=O)N3CCOCC3)ccc2N2CCCC2)CC1,25.9,-2.9,-1.7,-5.6,-1.9,-5.8,0.9,-6.9
O=C(NC1CCCCN(Cc2cccc(F)c2)C1=O)c1cccc(F)c1 (centres undefined),.,.,.,0.1,2.0,.,.,.
Cc1ccc(NC(=O)CSCc2ccco2)cc1,33.7,1.5,-4.5,0.5,-0.5,4.5,.,.
COc1ccc(CCC(C)NC2CCCCCCC2)cc1 (centres undefined),63.6*,1.8,2.1,-3.9,0.8,-3.5,18.8,8.5
Cc1cccc(N2CC(C(=O)Nc3ccc(S(=O)(=O)N4CCOCC4)cc3)CC2=O)c1C (centres undefined),16.6,0.5,1.9,-1.6,-3.2,2.9,.,.
COC(=O)c1cc(=O)n(Cc2ccc(F)cc2)c(=Nc2ccccc2)s1,6.1,0.1,4.1,-0.9,0.3,25.4,.,.
O=C(NCc1ccccc1)C1CCN(c2nc(-c3ccc(Br)cc3)cs2)CC1,.,.,.,-3.4,1.4,.,.,.
CN1C(=O)NC(c2ccc(O)cc2)C2=C1CN(c1cccc3ccccc13)C2=O (centres undefined),-3.9,-0.5,-4.0,-2.3,1.2,-22.2,-6.3,5.9
CC(Sc1ccc(Cl)cc1)C(=O)N(C)CC(=O)Nc1ccc(N2CCOCC2)cc1 (centres undefined),56.4*,-0.3,5.7,-0.3,3.0,-6.7,5.5,-7.0
CC(C)CCN(C)C1CCN(C(=O)Nc2ccccc2)CC1,.,.,.,1.2,1.3,.,.,.
CCCCNS(=O)(=O)c1ccc(NC(=O)Cc2ccccc2[N+](=O)[O-])cc1,55.7*,2.9,-4.1,-5.9,-1.6,2.0,1.3,1.3
O=C(Oc1ccc2ccc(=O)oc2c1)N1CCOCC1,54.8*,1.5,-0.4,2.8,0.3,-2.3,1.0,-8.8
CCSc1nnc([C@H](Cc2ccccc2)NC(=O)OC(C)(C)C)o1,-9.4,-3.1,-3.6,4.2,-0.4,-2.1,.,.
SMILES,Arr AP2 block,Rin1-Abl PPI inh,ABHD5 PLIN5 PPI,MBD2 inh,UHRF1 MBD2 ctr,B2AR ag,Arr-AP2 CP1,GST-FITC bead
COc1cccc(/C=C2\CC3(OC(=O)c4ccc(Cl)cc4)CCCN2C3)c1 (centres undefined),.,.,.,-2.4,4.6,.,.,.
CCCCOc1ccc(S(=O)(=O)NC(=O)C2(C)CCN2C(=O)c2c(C)noc2C)cc1 (centres undefined),.,0.4,3.4,-2.5,-1.6,.,.,.
Cc1sc2nc(CN3CCOCC3)nc(N3CCOCC3)c2c1C,58.3*,1.6,0.9,-2.5,-2.8,1.7,18.5,-2.5
COC(=O)CSc1nnc(-c2cc(-c3ccccc3)n[nH]2)n1N,.,.,.,-1.2,-0.2,.,.,.
Cc1ccc(NC(=O)C2CCN(S(=O)(=O)c3cnc[nH]3)CC2)cc1C,9.0,1.6,0.8,3.1,-0.4,6.5,.,.
O=S(=O)(/N=C(/Nc1cccc2ccccc12)c1ccccc1)c1cccs1,99.9*,3.0,-0.2,2.8,0.0,4.2,5.0,-13.1
C/C=C\C=C/C(=O)Nc1cccc(C2=NOC3(C2)C[C@H](C(N)=O)N(C(=O)CC)C3)c1 (some centres undefined),-2.6,-0.2,-0.3,-3.7,-0.8,-6.8,.,.
COc1ccc(N2C(=O)CC(N3CCN(S(=O)(=O)c4ccc(Cl)cc4)CC3)C2=O)cc1 (centres undefined),-5.8,3.1,3.6,-1.2,-1.0,-1.6,.,.
O=C(Nc1ccccc1)c1nn(-c2ccccc2)c(=O)cc1C(F)(F)F,101.4*,2.5,7.2,-0.9,-1.4,3.5,-2.6,-9.4
O=C(O)C1OC(C(=O)O)C(C(=O)O)C1C(=O)O (centres undefined),57.7*,4.7,6.0,-4.7,1.0,5.3,-3.0,-2.9
CCOc1ccc(-n2c(SCC(=O)Nc3ccccc3-c3ccccc3)nnc2-c2ccncc2)cc1,.,.,.,-3.4,0.3,.,.,.
O=C(NC(Cc1ccccc1)C(=O)O)/C(=C/c1ccccc1)NC(=O)c1ccccc1 (centres undefined),-5.8,1.8,1.5,9.7,8.5,4.0,.,.
CN[C@H]1C[C@H]2c3[nH]c4cccc(-c5cccc(F)c5)c4c3CCN2C(=O)[C@H]1[C@H](C)O,.,.,.,1.1,-1.6,.,.,.
COc1ccc(NC(=O)c2ccc(S(=O)(=O)C(F)F)cc2)c(OC)c1,60.4*,-1.3,2.8,10.8,0.9,6.8,0.0,-7.1
COc1ccc(CCNC(=O)C2CCN(c3nccc(C)n3)CC2)cc1,-4.4,1.0,-5.7,2.8,0.9,-2.9,.,.
Nc1nnc(SCC(=O)OCC(=O)Nc2ccccc2F)s1,57.0*,2.6,5.5,-2.1,2.2,-2.9,-6.5,-10.1
COCCSc1nnc(NS(=O)(=O)c2ccc(C)cc2)s1,59.0*,1.0,5.2,1.2,6.9,4.6,3.4,-2.0
